≈ marks a conversion by molar mass, not a printed value. Calls of active or inactive are those of the source. The calls are words filed in the database; no cut-off is given here.
Key:
Assay type in all cases: functional
Escherichia coli = assay: Antibacterial activity against Escherichia coli ATCC 10536 after 16 to 20 hrs
Method in brief: (§1)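 Broth microdilution MIC. Bacteria grown in brain heart infusion (BHI) broth at 37° for 24 h, then subcultured into fresh BHI for 8 h. Cultures diluted in 0.9% NaCl to McFarland 0.5 (ca. 10^8 cfu/ml), then diluted 20-fold in BHI. Two-fold antibiotic dilution series; 50 μl drug plus 50 μl culture per well. Incubated at 37° for 16–20 h.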

Proteus vulgaris = assay: Antibacterial activity against Proteus vulgaris after 16 to 20 hrs; method in brief: as §1
Klebsiella pneumoniae = assay: Antibacterial activity against Klebsiella pneumoniae A-''AD'' after 16 to 20 hrs; method in brief: as §1
Serratia marcescens = assay: Antibacterial activity against Serratia marcescens ATCC 13880 after 16 to 20 hrs; method in brief: as §1
Bacillus subtilis = assay: Antibacterial activity against Bacillus subtilis ATCC 6633 after 16 to 20 hrs; method in brief: as §1
Micrococcus luteus = assay: Antibacterial activity against Micrococcus luteus ATCC 4698 after 16 to 20 hrs; method in brief: as §1
Enterococcus faecalis = assay: Antibacterial activity against Streptococcus faecalis ATCC 29212 after 16 to 20 hrs; method in brief: as §1

SMILES | Activity (Escherichia coli) | Activity (Proteus vulgaris) | Activity (Klebsiella pneumoniae) | Activity (Serratia marcescens) | Activity (Bacillus subtilis) | Activity (Micrococcus luteus) | Activity (Enterococcus faecalis) | MIC (Escherichia coli) [µg/mL] | MIC (Proteus vulgaris) [µg/mL] | MIC (Klebsiella pneumoniae) [µg/mL] | MIC (Serratia marcescens) [µg/mL] | MIC (Bacillus subtilis) [µg/mL] | MIC (Micrococcus luteus) [µg/mL] | MIC (Enterococcus faecalis) [µg/mL]
COc1c(C)c(OC)c2c(c1OC)[C@@H](CO)N1[C@H]3[C@@H]4[C@@H](C[C@H]([C@H]1C#N)N4C)[C@@H]1OCCN1[C@@H]23 | inactive | inactive | inactive | inactive | inactive | inactive | inactive |  |  |  |  |  |  | 
COc1c(C)c(O)c2c(c1O)[C@@H](CO)N1[C@H]3[C@@H]4[C@@H](C[C@H]([C@H]1O)N4C)[C@@H]1OCCN1[C@@H]23 | Active | Active | Active | Active | Active | Active | Active |  |  |  |  |  |  | 
COC1=C(C)C(=O)C2=C(C1=O)[C@@H](CO)N1[C@H]3[C@@H]4[C@@H](C[C@H]([C@H]1C#N)N4C)[C@H](C#N)N(CCO)[C@@H]23 [CYANOCYCLINE D] |  |  |  |  |  |  |  | 0.5 (≈ 1.1 µM) | 0.5 (≈ 1.1 µM) | 0.125 (≈ 0.276 µM) | 0.25 (≈ 0.551 µM) | 0.061 (≈ 0.135 µM) | 0.125 (≈ 0.276 µM) | 0.25 (≈ 0.551 µM)
COC1=C(C)C(=O)C2=C(C1=O)[C@@H](CO)N1[C@H]3[C@H]4[C@@H](C[C@H]([C@H]1C#N)N4C)[C@@H]1OCCN1[C@@H]23 [CYANOCYCLINE A] |  |  |  |  |  |  |  | 0.125 (≈ 0.293 µM) | 0.25 (≈ 0.586 µM) | 0.125 (≈ 0.293 µM) | 0.5 (≈ 1.17 µM) | 0.031 (≈ 0.0727 µM) | 0.031 (≈ 0.0727 µM) | 0.25 (≈ 0.586 µM)
COc1c(C)c(O)c2c(c1O)[C@@H](CO)N1[C@H]3[C@@H]4[C@@H](C[C@H]([C@H]1C#N)N4C)[C@@H]1OCCN1[C@@H]23 | Active | Active | Active | Active | Active | Active | Active |  |  |  |  |  |  | 
COC1=C(C)C(=O)C2=C(C1=O)[C@@H](CO)N1[C@H]3[C@H]4N[C@H](C[C@H]4[C@@H]4OCCN4[C@@H]23)[C@@H]1O | Active | Active | Active | Active | Active | Active | Active |  |  |  |  |  |  | 
COC1=C(C)C(=O)C2=C(C1=O)[C@@H](CO)N1[C@H]3[C@H]4N[C@H](C[C@H]4[C@@H]4OCCN4[C@@H]23)[C@H]1C#N [CYANOCYCLINE B] |  |  |  |  |  |  |  | 0.25 (≈ 0.606 µM) | 1 (≈ 2.42 µM) | 0.031 (≈ 0.0752 µM) | 0.5 (≈ 1.21 µM) | 0.016 (≈ 0.0388 µM) | 0.063 (≈ 0.153 µM) | 0.25 (≈ 0.606 µM)

Source: ChEMBL document CHEMBL1148185, “New cyanocyclines from a cyanide-treated broth of Streptomyces lusitanus” (1993)
